Our source for the inhibition, Activity and Drug uptake values is ChEMBL document CHEMBL5584288, “Synthesis, biological evaluation and metadynamics simulations of novel N-methyl β-sheet breaker peptides as inhibitors of Alzheimer's β-amyloid fibrillogenesis” (RSC Med Chem, 2024).

In data set [1] the target is Amyloid-beta precursor protein (Homo sapiens) (UniProt P05067). As to the kind of experiment: Inhibition of amyloid beta (1 to 42) (unknown origin) aggregation assessed as reduction in amyloid beta fibril formation at 200 uM incubated for 12 hrs by ThT-based fluorescence analysis. Put shortly:
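Aβ1–42 (20 μM) incubated alone or with peptide (200 μM, tenfold molar excess) plus ThT (10 μM) in 20 mM Tris-HCl pH 7.4 at 20 °C. Real-time fluorescence (excitation 450 nm, emission 482 nm) recorded every 30 min for ~12 h. Intensity plotted against time. Three independent experiments.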

Data set [2] deals with SH-SY5Y. Nature of the data set: Cytotoxicity against human SH-SY5Y cells assessed as reduction in cell viability at 10 to 100 uM after 48 hrs by MTT assay. Type of data set: toxicity, cell-based. As to conditions: dose 10-100 µM. Put shortly:
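Human SH-SY5Y neuroblastoma cells in DMEM with 10% FBS, penicillin/streptomycin, 37 °C, 5% CO2. Seeded at 1.5 × 10^4 per well, treated after 24 h, exposed 48 h. MTT 0.50 mg mL⁻¹ for 4 h at 37 °C, formazan dissolved in DMSO, absorbance 570 nm. Viability expressed as % mitochondrial redox activity of untreated control.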
On the technique in general: Tetrazolium assays rely on reduction of a dye to a coloured formazan, in cell work by metabolically active cells.

Data set [3] is described as follows: Drug uptake in human SH-SY5Y cells at 100 uM by UHPLC-HR MS analysis. Type of data set: ADME, cell-based. Put shortly:
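SH-SY5Y cells seeded at 2.0 × 10^6 per 100 mm dish, treated after 24 h with peptides (100 μM) in FBS-free medium. Cell pellets quenched and extracted, sonicated 5 min, centrifuged 3500 rpm at 0 °C for 10 min. Supernatant lyophilized, reconstituted in acetonitrile and analysed by UHPLC-HR TOF-MS/MS, with extracted ion chromatograms of protonated molecular ions.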

Data set [4] relates to SH-SY5Y. Nature of the data set: Cytoprotective activity against amyloid beta (25 to 35 residues)-induced toxicity in human SH-SY5Y cells assessed as increase in cell viability incubated for 24 hrs by MTT assay. Type of data set: functional, cell-based. As to conditions: dose 10-100 µM. Put shortly: (§1)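 SH-SY5Y cells seeded at 2.0 × 10^4 per well, after 24 h exposed to Aβ25–35 (100.0 μM; DMSO stock 12.5 mM) for 48 h, washed twice with PBS, then given test peptides for a further 24 h. MTT read-out as in cytotoxicity assay. Viability relative to untreated control cells. Mean ± SD of six measurements from three independent experiments.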

Data set [5] has as its system SH-SY5Y. As to the kind of experiment: Cytoprotective activity against amyloid beta (25 to 35 residues)-induced toxicity in human SH-SY5Y cells assessed as increase in cell viability at 100 uM incubated for 24 hrs by MTT assay relative to control. Type of data set: functional. Put shortly: as §1
Data set [6] concerns SH-SY5Y. As to the kind of experiment: Cytoprotective activity against amyloid beta (25 to 35 residues)-induced toxicity in human SH-SY5Y cells assessed as increase in cell viability at 10 uM incubated for 24 hrs by MTT assay relative to control. Type of data set: functional. Put shortly:
as §1

Calls of active or inactive are those of the source. The rule behind the calls is not given here. Square brackets hold non-standard residues; d marks the D form. Peptide text beside a SMILES is read from it. Sar = CNCC(=O)O

Sequence of Amyloid-beta precursor protein (Homo sapiens) (P05067 whole entry): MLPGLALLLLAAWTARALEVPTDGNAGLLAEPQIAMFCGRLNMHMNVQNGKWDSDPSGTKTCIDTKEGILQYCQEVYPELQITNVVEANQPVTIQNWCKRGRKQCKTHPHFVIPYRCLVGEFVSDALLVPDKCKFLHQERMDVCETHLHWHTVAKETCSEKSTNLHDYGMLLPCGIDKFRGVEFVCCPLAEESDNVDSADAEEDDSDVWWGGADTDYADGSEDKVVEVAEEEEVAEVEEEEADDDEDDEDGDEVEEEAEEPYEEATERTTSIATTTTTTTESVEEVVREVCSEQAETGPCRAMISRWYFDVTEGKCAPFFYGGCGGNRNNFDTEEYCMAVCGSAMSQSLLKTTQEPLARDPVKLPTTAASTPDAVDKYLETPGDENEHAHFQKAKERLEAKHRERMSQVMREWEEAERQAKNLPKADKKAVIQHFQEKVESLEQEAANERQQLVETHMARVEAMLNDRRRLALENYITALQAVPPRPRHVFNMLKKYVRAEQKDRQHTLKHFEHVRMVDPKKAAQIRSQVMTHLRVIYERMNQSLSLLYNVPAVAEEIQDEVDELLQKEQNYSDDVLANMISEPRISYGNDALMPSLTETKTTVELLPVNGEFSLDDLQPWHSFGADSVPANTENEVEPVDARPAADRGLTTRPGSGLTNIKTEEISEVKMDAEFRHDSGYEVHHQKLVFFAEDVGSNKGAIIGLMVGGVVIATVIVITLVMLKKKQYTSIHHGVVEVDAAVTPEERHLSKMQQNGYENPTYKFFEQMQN

`CC[C@H](C)[C@H](NC(C)=O)C(=O)N[C@H](C(=O)N(C)CC(=O)N[C@@H](CC(C)C)C(=O)N[C@@H](CCSC)C(=O)N[C@H](C(=O)NCC(=O)N(C)CC(=O)N[C@H](C(N)=O)C(C)C)C(C)C)[C@@H](C)CC`: in data set [1], the inhibition result was “Active”.

`CC(=O)N[C@@H](Cc1ccccc1)C(=O)N[C@@H](CCCCN)C(=O)N[C@@H](CCC(=O)O)C(=O)N(C)CC(=O)N(C)CC(=O)N[C@H](C(N)=O)C(C)C` (Ac-FKE[Sar][Sar]V-NH2): in data set [1], the inhibition result was “Active”.

For the compound `CC(=O)N[C@@H](CCCCN)C(=O)N(C)CC(=O)N[C@H](C(=O)N[C@@H](Cc1ccccc1)C(=O)N[C@@H](Cc1ccccc1)C(=O)N(C)CC(=O)N[C@@H](CCC(=O)O)C(N)=O)C(C)C` (Ac-K[Sar]VFF[Sar]E-NH2), in data set [1], the inhibition result was “Active”. In addition, the Activity entry with SH-SY5Y [2] was “Non-Toxic”; with SH-SY5Y [4], “Dose-Dependent Effect”; with SH-SY5Y [5], 142.1%. Moreover, the Drug uptake result in data set [3] is given as “Active”.

Turning to `CC(=O)N[C@@H](CCCCN)C(=O)N(C)CC(=O)N[C@H](C(=O)N[C@@H](Cc1ccccc1)C(=O)N(C)CC(=O)N[C@@H](CCC(=O)O)C(N)=O)C(C)C` (Ac-K[Sar]VF[Sar]E-NH2), the inhibition entry in data set [1] is “Active”. For the same compound, the Activity result is “Non-Toxic” in the data set with SH-SY5Y [2], “Dose-Dependent Effect” in the data set with SH-SY5Y [4] and about 30% in the data set on SH-SY5Y [6]. In data set [3], the Drug uptake result is “Active”.

In the case of Ac-LPFFD-NH2, the inhibition result in data set [1] is “Active”. Further, the Activity result with SH-SY5Y [2] is “Non-Toxic”; in the data set with SH-SY5Y [4], “Dose-Dependent Effect”; in the data set with SH-SY5Y [5] it was 110.8%.
